Data set [1] has as its target T1, Cytochrome P450 3A4 (Homo sapiens, UniProt P08684). Briefly: Drug level assessed as human recombinant CYP3A4-mediated compound formation treated with bosentan at 5 uM in presence of NADPH after 30 mins by LC-MS/MS analysis. It counts as ADME. The settings on record: recombinant enzyme, 0.5 h. The essentials: (§1)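 Substrate at 5 μM final in 100 mM potassium phosphate, pH 7.4, incubated with human liver microsomes or baculovirus-expressed recombinant CYP3A4, 2D6 or 2C9. Reaction started with 1 mM NADPH and run 0, 15 and 30 min at 37 °C. Stopped with ice-cold acetonitrile containing labetalol internal standard, then centrifuged. Supernatant analysed by LC-MS/MS on a C18 column at 40 °C. Blank was enzyme without substrate.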

A short description of data set [2]: Drug level in human liver microsomes treated with bosentan at 5 uM in presence of NADPH after 30 mins by LC-MS/MS analysis. It counts as ADME. The settings on record: 0.5 h. In outline: as §1
Data set [3] can be described thus: Retention time of the compound. Type of data set: physicochemical.
Data set [4] in a line: Drug level in human liver microsomes treated with 4-(1,1,1,3,3,3-Hexafluoro-2-hydroxypropan-2-yl)-N-(6-(2-hydroxyethoxy)-5-(2-methoxyphenoxy)-2,2'-bipyrimidin-4-yl)benzenesulfonamide at 5 uM in presence of NADPH after 30 mins by LC-MS/MS analysis. It counts as ADME. The settings on record: 0.5 h. The essentials: as §1
For orientation: Microsomes from liver hold many membrane-bound enzymes, among them those of drug oxidation.

Data set [5] deals with T1, Cytochrome P450 3A4. Briefly: Drug level assessed as human recombinant CYP3A4-mediated compound formation treated with 4-(1,1,1,3,3,3-Hexafluoro-2-hydroxypropan-2-yl)-N-(6-(2-hydroxyethoxy)-5-(2-methoxyphenoxy)-2,2'-bipyrimidin-4-yl)benzenesulfonamide at 5 uM in presence of NADPH after 30 mins by LC-MS/MS analysis. The settings on record: recombinant enzyme, 0.5 h. Type of data set: ADME. The essentials:
as §1

The structures appear in SMILES notation.

T1 sequence (P08684 whole entry): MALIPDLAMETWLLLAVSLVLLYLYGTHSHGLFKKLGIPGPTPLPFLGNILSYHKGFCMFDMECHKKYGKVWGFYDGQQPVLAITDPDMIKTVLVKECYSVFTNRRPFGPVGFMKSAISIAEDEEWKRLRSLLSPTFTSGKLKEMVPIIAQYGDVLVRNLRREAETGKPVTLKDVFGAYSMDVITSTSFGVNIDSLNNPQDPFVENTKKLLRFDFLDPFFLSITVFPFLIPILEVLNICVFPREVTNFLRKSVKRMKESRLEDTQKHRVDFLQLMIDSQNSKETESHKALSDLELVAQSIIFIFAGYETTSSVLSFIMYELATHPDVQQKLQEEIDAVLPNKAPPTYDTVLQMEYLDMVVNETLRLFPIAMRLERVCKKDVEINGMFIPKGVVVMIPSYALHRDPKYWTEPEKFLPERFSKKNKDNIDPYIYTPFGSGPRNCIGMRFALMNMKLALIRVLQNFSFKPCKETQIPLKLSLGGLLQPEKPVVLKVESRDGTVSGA

As to `CC(C)(C)c1ccc(S(=O)(=O)Nc2nc(-c3ncccn3)nc(OCCO)c2Oc2ccccc2O)cc1`, the Drug metabolism result (at Cytochrome P450 3A4 [1]; in data set [2]) was “Metabolite_Detected” in each case. For the same compound, the Retention_time in data set [3] stood at 4.73 min.
For `O=S(=O)(Nc1nc(-c2ncccn2)nc(OCCO)c1Oc1ccccc1O)c1ccc(C(O)(C(F)(F)F)C(F)(F)F)cc1`, the Drug metabolism result (in data set [4]; at Cytochrome P450 3A4 [5]) was “Metabolite_Detected” each time. Moreover, in data set [3], the Retention_time amounted to 4.39 min.

The record behind these values is ChEMBL document CHEMBL3861962 (Eur J Med Chem, 2016).
